Source: ChEMBL document CHEMBL5550111, “Design, synthesis and biological evaluation of aryloxy thiophosphoramidate triesters of anticancer nucleoside analogues” (Bioorg Med Chem, 2024)
pIC50: −log10 of the molar value.

Columns and labels:
HepG2 [1] = assay: Cytotoxicity against human HepG2 cells assessed as inhibition of cell viability incubated for 72 hrs by MTS assay; type: functional, cell-based; conditions: HepG2, 72 h
Summary of the method: (§1)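 Cells seeded at 0.5 to 100 × 10^3 per well the day before treatment, then exposed for 72 h to 9 serial concentrations (3.16-fold dilutions, top 198 μM), in duplicate. MTS added for a final 4 h at 37 °C and absorbance read. IC50 is the concentration giving 50% loss of viability. MI% is the maximum inhibition over the tested range.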

5637 [2] = assay: Cytotoxicity against human 5637 cells assessed as maximum inhibition of cell viability upto 198 uM incubated for 72 hrs by MTS assay relative to control; type: functional; conditions: up to 198 µM
Summary of the method: (§2)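 Cells seeded at 0.5 to 100 × 10^3 per well the day before drug addition, then exposed to compound for 72 h. MTS added afterwards, with a further 4 h at 37 °C, and absorbance read. Tested in duplicate at 9 serial 3.16-fold dilutions, top concentration 198 μM. MI% is the maximum inhibition of viability across the tested range.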

5637 [3] = assay: Cytotoxicity against human 5637 cells assessed as inhibition of cell viability incubated for 72 hrs by MTS assay; type: functional, cell-based; conditions: Homo sapiens, 5637, 72 h; summary of the method: as §1
HT-29 [4] = assay: Cytotoxicity against human HT-29 cells assessed as inhibition of cell viability incubated for 72 hrs by MTS assay; type: functional, cell-based; conditions: HT-29, 72 h; summary of the method: as §1
K562 [5] = assay: Cytotoxicity against human K562 cells assessed as maximum inhibition of cell viability upto 198 uM incubated for 72 hrs by MTS assay relative to control; type: functional; conditions: up to 198 µM; summary of the method: as §2
[6] = Cytotoxicity against human ACHN-luc2 cells assessed as inhibition of cell viability incubated for 72 hrs by MTS assay; type: functional, cell-based; conditions: ACHN-luc2, 72 h; summary of the method: as §1
MIA PaCa-2 [7] = assay: Cytotoxicity against human MIA PaCa-2 cells assessed as maximum inhibition of cell viability upto 198 uM incubated for 72 hrs by MTS assay relative to control; type: functional; conditions: up to 198 µM; summary of the method: as §2
MIA PaCa-2 [8] = assay: Cytotoxicity against human MIA PaCa-2 cells assessed as inhibition of cell viability incubated for 72 hrs by MTS assay; type: functional, cell-based; conditions: MIA PaCa-2, 72 h; summary of the method: as §1
MCF7 [9] = assay: Cytotoxicity against human MCF7 cells assessed as inhibition of cell viability incubated for 72 hrs by MTS assay; type: functional, cell-based; conditions: MCF7, 72 h
CAKI-2 [10] = assay: Cytotoxicity against human CAKI-2 cells assessed as maximum inhibition of cell viability upto 198 uM incubated for 72 hrs by MTS assay relative to control; type: functional; conditions: up to 198 µM; summary of the method: as §2
PC-3 [11] = assay: Cytotoxicity against human PC-3 cells assessed as inhibition of cell viability incubated for 72 hrs by MTS assay; type: functional, cell-based; conditions: PC-3, 72 h; summary of the method: as §1
PC-3 [12] = assay: Cytotoxicity against human PC-3 cells assessed as maximum inhibition of cell viability upto 198 uM incubated for 72 hrs by MTS assay relative to control; type: functional; conditions: up to 198 µM; summary of the method: as §2
MDA-MB-231 [13] = assay: Cytotoxicity against human MDA-MB-231 cells assessed as inhibition of cell viability incubated for 72 hrs by MTS assay; type: functional, cell-based; conditions: MDA-MB-231, 72 h; summary of the method: as §1
HL-60 [14] = assay: Cytotoxicity against human HL-60 cells assessed as inhibition of cell viability incubated for 72 hrs by MTS assay; type: functional, cell-based; conditions: HL-60, 72 h; summary of the method: as §1
A498 [15] = assay: Cytotoxicity against human A498 cells assessed as inhibition of cell viability incubated for 72 hrs by MTS assay; type: functional, cell-based; conditions: A498, 72 h; summary of the method: as §1
RL [16] = assay: Cytotoxicity against human RL cells assessed as maximum inhibition of cell viability upto 198 uM incubated for 72 hrs by MTS assay relative to control; type: functional; conditions: up to 198 µM; summary of the method: as §2
K562 [17] = assay: Cytotoxicity against human K562 cells assessed as inhibition of cell viability incubated for 72 hrs by MTS assay; type: functional, cell-based; conditions: K562, 72 h; summary of the method: as §1
MDA-MB-231 [18] = assay: Cytotoxicity against human MDA-MB-231 cells assessed as maximum inhibition of cell viability upto 198 uM incubated for 72 hrs by MTS assay relative to control; type: functional; conditions: up to 198 µM; summary of the method: as §2
KG-1 [19] = assay: Cytotoxicity against human KG-1 cells assessed as maximum inhibition of cell viability upto 198 uM incubated for 72 hrs by MTS assay relative to control; type: functional; conditions: up to 198 µM; summary of the method: as §2
MOLT-4 [20] = assay: Cytotoxicity against human MOLT-4 cells assessed as maximum inhibition of cell viability upto 198 uM incubated for 72 hrs by MTS assay relative to control; type: functional; conditions: up to 198 µM; summary of the method: as §2
COLO 205 [21] = assay: Cytotoxicity against human COLO 205 cells assessed as maximum inhibition of cell viability upto 198 uM incubated for 72 hrs by MTS assay relative to control; type: functional; conditions: up to 198 µM; summary of the method: as §2
KG-1 [22] = assay: Cytotoxicity against human KG-1 cells assessed as inhibition of cell viability incubated for 72 hrs by MTS assay; type: functional, cell-based; conditions: KG-1, 72 h; summary of the method: as §1
CAKI-2 [23] = assay: Cytotoxicity against human CAKI-2 cells assessed as inhibition of cell viability incubated for 72 hrs by MTS assay; type: functional, cell-based; conditions: CAKI-2, 72 h; summary of the method: as §1
HL-60 [24] = assay: Cytotoxicity against human HL-60 cells assessed as maximum inhibition of cell viability upto 198 uM incubated for 72 hrs by MTS assay relative to control; type: functional; conditions: up to 198 µM; summary of the method: as §2
HepG2 [25] = assay: Cytotoxicity against human HepG2 cells assessed as maximum inhibition of cell viability upto 198 uM incubated for 72 hrs by MTS assay relative to control; type: functional; conditions: up to 198 µM; summary of the method: as §2
A498 [26] = assay: Cytotoxicity against human A498 cells assessed as maximum inhibition of cell viability upto 198 uM incubated for 72 hrs by MTS assay relative to control; type: functional; conditions: up to 198 µM; summary of the method: as §2
RL [27] = assay: Cytotoxicity against human RL cells assessed as inhibition of cell viability incubated for 72 hrs by MTS assay; type: functional, cell-based; summary of the method: as §1
[28] = Cytotoxicity against human T24/83 cells assessed as maximum inhibition of cell viability upto 198 uM incubated for 72 hrs by MTS assay relative to control; type: functional; conditions: up to 198 µM; summary of the method: as §2
[29] = Cytotoxicity against human T24/83 cells assessed as inhibition of cell viability incubated for 72 hrs by MTS assay; type: functional, cell-based; conditions: T24/83, 72 h; summary of the method: as §1
[30] = Cytotoxicity against human ACHN-luc2 cells assessed as maximum inhibition of cell viability upto 198 uM incubated for 72 hrs by MTS assay relative to control; type: functional; conditions: up to 198 µM; summary of the method: as §2
COLO 205 [31] = assay: Cytotoxicity against human COLO 205 cells assessed as inhibition of cell viability incubated for 72 hrs by MTS assay; type: functional, cell-based; conditions: COLO 205, 72 h; summary of the method: as §1
MCF7 [32] = assay: Cytotoxicity against human MCF7 cells assessed as maximum inhibition of cell viability upto 198 uM incubated for 72 hrs by MTS assay relative to control; type: functional; conditions: up to 198 µM; summary of the method: as §2
MOLT-4 [33] = assay: Cytotoxicity against human MOLT-4 cells assessed as inhibition of cell viability incubated for 72 hrs by MTS assay; type: functional, cell-based; conditions: MOLT-4, 72 h; summary of the method: as §1
HT-29 [34] = assay: Cytotoxicity against human HT-29 cells assessed as maximum inhibition of cell viability upto 198 uM incubated for 72 hrs by MTS assay relative to control; type: functional; conditions: up to 198 µM; summary of the method: as §2

Question: With C[C@H](NP(=S)(OC[C@@H]1C[C@@H](O)[C@H](n2cnc3c(N)ncnc32)O1)Oc1ccccc1)C(=O)OCc1ccccc1 (some centres undefined) as the compound, how does the pIC50 (HepG2 [1]) read?
Answer: The pIC50 was 4.60.

Question: What about the Imax 5637 [2] of the same compound?
Answer: The Imax was 100%.

Question: And the pIC50 5637 [3]?
Answer: The pIC50 was 4.08.

Question: What about the pIC50 (HT-29 [4]) of the same compound?
Answer: Its pIC50 is 4.24.

Question: And the Imax (K562 [5])?
Answer: Its Imax is 96%.

Question: What about the pIC50 [6] of the same compound?
Answer: The pIC50 was 4.47.

Question: What about the Imax (MIA PaCa-2 [7]) of the same compound?
Answer: Its Imax is 100%.

Question: And the pIC50 (MIA PaCa-2 [8])?
Answer: The pIC50 was 4.90.

Question: And the pIC50 (MCF7 [9])?
Answer: The pIC50 was 4.39.

Question: And the Imax (CAKI-2 [10])?
Answer: Its Imax is 78%.

Question: And the pIC50 (PC-3 [11])?
Answer: The pIC50 was 4.20.

Question: What about the Imax (PC-3 [12]) of the same compound?
Answer: Its Imax is 97%.

Question: And the pIC50 (MDA-MB-231 [13])?
Answer: Its pIC50 is 4.30.

Question: And the pIC50 (HL-60 [14])?
Answer: The pIC50 was 4.13.

Question: And the pIC50 (A498 [15])?
Answer: The pIC50 was 4.35.

Question: And the Imax (RL [16])?
Answer: The Imax was 113%.

Question: What about the pIC50 (K562 [17]) of the same compound?
Answer: The pIC50 was 4.19.

Question: What about the Imax (MDA-MB-231 [18]) of the same compound?
Answer: Its Imax is 96%.

Question: And the Imax (KG-1 [19])?
Answer: Its Imax is 98%.

Question: And the Imax (MOLT-4 [20])?
Answer: The Imax was 99%.

Question: And the Imax (COLO 205 [21])?
Answer: The Imax was 99%.

Question: And the pIC50 (KG-1 [22])?
Answer: Its pIC50 is 4.22.

Question: What about the pIC50 (CAKI-2 [23]) of the same compound?
Answer: The pIC50 was 4.12.

Question: What about the Imax (HL-60 [24]) of the same compound?
Answer: The Imax was 99%.

Question: What about the Imax (HepG2 [25]) of the same compound?
Answer: Its Imax is 100%.

Question: What about the Imax (A498 [26]) of the same compound?
Answer: The Imax was 95%.

Question: What about the pIC50 (RL [27]) of the same compound?
Answer: The pIC50 was 4.02.

Question: What about the Imax [28] of the same compound?
Answer: The Imax was 100%.

Question: What about the pIC50 [29] of the same compound?
Answer: The pIC50 was 4.37.

Question: What about the Imax [30] of the same compound?
Answer: Its Imax is 97%.

Question: What about the pIC50 (COLO 205 [31]) of the same compound?
Answer: The pIC50 was 4.38.

Question: What about the Imax (MCF7 [32]) of the same compound?
Answer: Its Imax is 100%.

Question: What about the pIC50 (MOLT-4 [33]) of the same compound?
Answer: The pIC50 was 5.04.

Question: And the Imax (HT-29 [34])?
Answer: Its Imax is 100%.
